7 compounds from ChEMBL document CHEMBL1145425, “Antitumor agents 259. Design, syntheses, and structure-activity relationship study of desmosdumotin C analogs” (2007) can be followed below.

The structures appear in SMILES notation. In brackets after ≈: the same amount, converted by molar mass.

One assay concerns A549. In words: Cytotoxicity against human A549 cells. Particulars: read-out: ED50 (the source's name). The assay is classed as functional. An outline of the steps:
(§1)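 Sulforhodamine B growth assay. Lines kept in RPMI-1640 with 25 mM HEPES, 0.25% sodium bicarbonate, 10% FBS and kanamycin. Trypsinized cells seeded at 1500–7500 per well, with compound added from DMSO-diluted stock. After 3 days, attached cells fixed with cold 50% TCA, stained with 0.4% SRB, dye solubilized, absorbance read at 562 nm. ED50 is 50% growth reduction, averaged over at least three independent determinations.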
For `COC1=C(C)C(=O)/C(=C(O)/C=C/c2ccc(Br)cc2)C(=O)C1(C)C`, the EC50 amounted to 1.4 µg/mL (≈ 3.58 µM).

Regarding `COC1=C(C)C(=O)/C(=C(O)/C=C/c2ccc(OC)cc2)C(=O)C1(C)C`, the EC50 was found to be 3 µg/mL (≈ 8.76 µM).

As for `COC1=C(C)C(=O)/C(=C(O)/C=C/c2ccccc2OC)C(=O)C1(C)C`, the EC50 came to 2.4 µg/mL (≈ 7.01 µM).

Turning to `COC1=C(C)C(=O)/C(=C(O)/C=C/c2c(C)cc(C)cc2C)C(=O)C1(C)C`, the EC50 is 8 µg/mL (≈ 22.6 µM).

With `COC1=C(C)C(=O)/C(=C(O)/C=C/c2cccc(OC)c2)C(=O)C1(C)C`, the EC50 was determined as 2.8 µg/mL (≈ 8.18 µM).

Regarding `CCC1=C(OC)C(C)(C)C(=O)C(C(=O)/C=C/c2ccccc2)=C1O`, the EC50 was determined as 5.5 µg/mL (≈ 16.9 µM).

On to `COC1=C(C)C(O)=C(C(=O)/C=C/c2ccccc2)C(=O)C1(C)C` [DESMOSDUMOTIN C], for which the EC50 was 3.5 µg/mL (≈ 11.2 µM).

Test system in a further assay: not listed separately
As to the kind of experiment: Selectivity ratio of ED50 for KB cells to ED50 for KB-VIN cells. The assay is classed as functional, Homo sapiens.
Conditions: not given
As for `COC1=C(C)C(=O)/C(=C(O)/C=C/c2c(C)cc(C)cc2C)C(=O)C1(C)C`, the “Ratio ED50” value was greater than 5.

As for `CCC1=C(OC)C(C)(C)C(=O)C(C(=O)/C=C/c2ccccc2)=C1O`, the “Ratio ED50” value worked out at 14.3.

The test system of another assay is PC-3. In words: Cytotoxicity against human PC3 cells. Particulars: read-out: ED50 (the source's name). It counts as functional. An outline of the steps:
as §1
In the case of `COC1=C(C)C(=O)/C(=C(O)/C=C/c2ccc(Br)cc2)C(=O)C1(C)C`, the EC50 was 17.7 µg/mL (≈ 45.2 µM).

Turning to `COC1=C(C)C(=O)/C(=C(O)/C=C/c2ccc(OC)cc2)C(=O)C1(C)C`, the EC50 came to 18.2 µg/mL (≈ 53.2 µM).

Consider `COC1=C(C)C(=O)/C(=C(O)/C=C/c2ccccc2OC)C(=O)C1(C)C`, for which the EC50 came to 15.6 µg/mL (≈ 45.6 µM).

Turning to `COC1=C(C)C(=O)/C(=C(O)/C=C/c2c(C)cc(C)cc2C)C(=O)C1(C)C`, the EC50 is greater than 20 µg/mL.

As to `COC1=C(C)C(=O)/C(=C(O)/C=C/c2cccc(OC)c2)C(=O)C1(C)C`, the EC50 was 14.3 µg/mL (≈ 41.8 µM).

Turning to `CCC1=C(OC)C(C)(C)C(=O)C(C(=O)/C=C/c2ccccc2)=C1O`, the EC50 was 18.9 µg/mL (≈ 57.9 µM).

In the case of `COC1=C(C)C(O)=C(C(=O)/C=C/c2ccccc2)C(=O)C1(C)C` [DESMOSDUMOTIN C], the EC50 was determined as 11.1 µg/mL (≈ 35.5 µM).

Another assay has as its system KB. As to the kind of experiment: Cytotoxicity against human vincristine-resistant KB cells. The assay is classed as functional. Particulars: read-out: ED50 (the source's name). An outline of the steps: as §1
With `COC1=C(C)C(=O)/C(=C(O)/C=C/c2ccc(Br)cc2)C(=O)C1(C)C`, the EC50 came out at 1.9 µg/mL (≈ 4.86 µM).

With `COC1=C(C)C(=O)/C(=C(O)/C=C/c2ccc(OC)cc2)C(=O)C1(C)C`, the EC50 was determined as 2.9 µg/mL (≈ 8.47 µM).

In the case of `COC1=C(C)C(=O)/C(=C(O)/C=C/c2ccccc2OC)C(=O)C1(C)C`, the EC50 was found to be 2.8 µg/mL (≈ 8.18 µM).

With `COC1=C(C)C(=O)/C(=C(O)/C=C/c2c(C)cc(C)cc2C)C(=O)C1(C)C`, the EC50 is 1.84 µg/mL (≈ 5.19 µM).

In the case of `COC1=C(C)C(=O)/C(=C(O)/C=C/c2cccc(OC)c2)C(=O)C1(C)C`, the EC50 came to 2.4 µg/mL (≈ 7.01 µM).

As for `CCC1=C(OC)C(C)(C)C(=O)C(C(=O)/C=C/c2ccccc2)=C1O`, the EC50 is 0.3 µg/mL (≈ 0.919 µM).

Turning to `COC1=C(C)C(O)=C(C(=O)/C=C/c2ccccc2)C(=O)C1(C)C` [DESMOSDUMOTIN C], the EC50 amounted to 3 µg/mL (≈ 9.6 µM).

The subject of the next assay is A-431. In words: Cytotoxicity against human A431 cells. The assay is classed as functional. As to conditions: read-out: ED50 (the source's name). The method, boiled down:
as §1
As to `COC1=C(C)C(=O)/C(=C(O)/C=C/c2ccc(Br)cc2)C(=O)C1(C)C`, the EC50 amounted to 9 µg/mL (≈ 23 µM).

`COC1=C(C)C(=O)/C(=C(O)/C=C/c2ccc(OC)cc2)C(=O)C1(C)C`: the EC50 was 9.2 µg/mL (≈ 26.9 µM).

As to `COC1=C(C)C(=O)/C(=C(O)/C=C/c2ccccc2OC)C(=O)C1(C)C`, the EC50 came out at 6.6 µg/mL (≈ 19.3 µM).

For `COC1=C(C)C(=O)/C(=C(O)/C=C/c2c(C)cc(C)cc2C)C(=O)C1(C)C`, the EC50 was determined as 20 µg/mL (≈ 56.4 µM).

As to `COC1=C(C)C(=O)/C(=C(O)/C=C/c2cccc(OC)c2)C(=O)C1(C)C`, the EC50 is 4.5 µg/mL (≈ 13.1 µM).

In the case of `CCC1=C(OC)C(C)(C)C(=O)C(C(=O)/C=C/c2ccccc2)=C1O`, the EC50 worked out at 13.8 µg/mL (≈ 42.3 µM).

With `COC1=C(C)C(O)=C(C(=O)/C=C/c2ccccc2)C(=O)C1(C)C` [DESMOSDUMOTIN C], the EC50 was 5.1 µg/mL (≈ 16.3 µM).

In another assay the test system is HUVEC. In words: Cytotoxicity against HUVEC. It counts as functional. Particulars: Homo sapiens, read-out: ED50 (the source's name). An outline of the steps:
(§2)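 HUVEC seeded at 1.5×10^3 per well in EGM-2; after 24 h (day zero) compound added in EGM-2 at 2× the desired concentration. Day-zero plate stained with crystal violet. Remaining plates kept 72 h at 37 °C, then stained with 0.5% crystal violet in 20% MeOH. Dye eluted with 1:1 EtOH:0.1 M sodium citrate and read at 540 nm. Run per the NCI Angiogenesis Resource Center protocol.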
As to `COC1=C(C)C(=O)/C(=C(O)/C=C/c2ccc(Br)cc2)C(=O)C1(C)C`, the EC50 worked out at 3.6 µg/mL (≈ 9.2 µM).

Regarding `COC1=C(C)C(=O)/C(=C(O)/C=C/c2ccc(OC)cc2)C(=O)C1(C)C`, the EC50 worked out at 2.5 µg/mL (≈ 7.3 µM).

In the case of `COC1=C(C)C(=O)/C(=C(O)/C=C/c2ccccc2OC)C(=O)C1(C)C`, the EC50 turned out to be 1.7 µg/mL (≈ 4.97 µM).

Take `COC1=C(C)C(=O)/C(=C(O)/C=C/c2cccc(OC)c2)C(=O)C1(C)C`: the EC50 stood at 1.6 µg/mL (≈ 4.67 µM).

As for `COC1=C(C)C(O)=C(C(=O)/C=C/c2ccccc2)C(=O)C1(C)C` [DESMOSDUMOTIN C], the EC50 amounted to 2.1 µg/mL (≈ 6.72 µM).

The next assay has as its system 1A9. As to the kind of experiment: Cytotoxicity against human 1A9 cells. The assay is classed as functional. As to conditions: read-out: ED50 (the source's name). The method, boiled down: as §1
With `COC1=C(C)C(=O)/C(=C(O)/C=C/c2ccc(Br)cc2)C(=O)C1(C)C`, the EC50 was determined as 1.1 µg/mL (≈ 2.81 µM).

In the case of `COC1=C(C)C(=O)/C(=C(O)/C=C/c2ccc(OC)cc2)C(=O)C1(C)C`, the EC50 was 2.8 µg/mL (≈ 8.18 µM).

For the compound `COC1=C(C)C(=O)/C(=C(O)/C=C/c2ccccc2OC)C(=O)C1(C)C`, the EC50 stood at 2.5 µg/mL (≈ 7.3 µM).

For the compound `COC1=C(C)C(=O)/C(=C(O)/C=C/c2c(C)cc(C)cc2C)C(=O)C1(C)C`, the EC50 is 6.2 µg/mL (≈ 17.5 µM).

In the case of `COC1=C(C)C(=O)/C(=C(O)/C=C/c2cccc(OC)c2)C(=O)C1(C)C`, the EC50 was found to be 2.9 µg/mL (≈ 8.47 µM).

As to `CCC1=C(OC)C(C)(C)C(=O)C(C(=O)/C=C/c2ccccc2)=C1O`, the EC50 amounted to 3.8 µg/mL (≈ 11.6 µM).

On to `COC1=C(C)C(O)=C(C(=O)/C=C/c2ccccc2)C(=O)C1(C)C` [DESMOSDUMOTIN C], for which the EC50 was 3.5 µg/mL (≈ 11.2 µM).

A further assay concerns KB. In words: Cytotoxicity against human KB cells. The assay is classed as functional. As to conditions: read-out: ED50 (the source's name). An outline of the steps: as §1
For the compound `COC1=C(C)C(=O)/C(=C(O)/C=C/c2ccc(Br)cc2)C(=O)C1(C)C`, the EC50 turned out to be 1.7 µg/mL (≈ 4.34 µM).

`COC1=C(C)C(=O)/C(=C(O)/C=C/c2ccc(OC)cc2)C(=O)C1(C)C`: the EC50 stood at 3.6 µg/mL (≈ 10.5 µM).

As for `COC1=C(C)C(=O)/C(=C(O)/C=C/c2ccccc2OC)C(=O)C1(C)C`, the EC50 turned out to be 3.3 µg/mL (≈ 9.64 µM).

As for `COC1=C(C)C(=O)/C(=C(O)/C=C/c2c(C)cc(C)cc2C)C(=O)C1(C)C`, the EC50 is greater than 20 µg/mL.

As for `COC1=C(C)C(=O)/C(=C(O)/C=C/c2cccc(OC)c2)C(=O)C1(C)C`, the EC50 stood at 3.3 µg/mL (≈ 9.64 µM).

Turning to `CCC1=C(OC)C(C)(C)C(=O)C(C(=O)/C=C/c2ccccc2)=C1O`, the EC50 came out at 4.3 µg/mL (≈ 13.2 µM).

For the compound `COC1=C(C)C(O)=C(C(=O)/C=C/c2ccccc2)C(=O)C1(C)C` [DESMOSDUMOTIN C], the EC50 was found to be 4 µg/mL (≈ 12.8 µM).

Another assay relates to HUVEC. In words: Antiangiogenesis activity against HUVEC. It counts as functional. Particulars: Homo sapiens, read-out: ED50 (the source's name). An outline of the steps:
as §2
On to `COC1=C(C)C(=O)/C(=C(O)/C=C/c2ccc(Br)cc2)C(=O)C1(C)C`, for which the EC50 is less than 4 µg/mL.

On to `COC1=C(C)C(=O)/C(=C(O)/C=C/c2ccc(OC)cc2)C(=O)C1(C)C`, for which the EC50 was less than 4 µg/mL.

Take `COC1=C(C)C(=O)/C(=C(O)/C=C/c2ccccc2OC)C(=O)C1(C)C`: the EC50 is less than 4 µg/mL.

For the compound `COC1=C(C)C(=O)/C(=C(O)/C=C/c2cccc(OC)c2)C(=O)C1(C)C`, the EC50 was less than 4 µg/mL.

For `COC1=C(C)C(O)=C(C(=O)/C=C/c2ccccc2)C(=O)C1(C)C` [DESMOSDUMOTIN C], the EC50 was less than 4 µg/mL.

In a further assay the test system is HCT-8. As to the kind of experiment: Cytotoxicity against human HCT8 cells. The assay is classed as functional. As to conditions: read-out: ED50 (the source's name). An outline of the steps: as §1
Turning to `COC1=C(C)C(=O)/C(=C(O)/C=C/c2ccc(Br)cc2)C(=O)C1(C)C`, the EC50 worked out at 7.4 µg/mL (≈ 18.9 µM).

On to `COC1=C(C)C(=O)/C(=C(O)/C=C/c2ccc(OC)cc2)C(=O)C1(C)C`, for which the EC50 was determined as 5.6 µg/mL (≈ 16.4 µM).

Consider `COC1=C(C)C(=O)/C(=C(O)/C=C/c2ccccc2OC)C(=O)C1(C)C`, for which the EC50 was 4.1 µg/mL (≈ 12 µM).

As to `COC1=C(C)C(=O)/C(=C(O)/C=C/c2c(C)cc(C)cc2C)C(=O)C1(C)C`, the EC50 came out at 8.4 µg/mL (≈ 23.7 µM).

Turning to `COC1=C(C)C(=O)/C(=C(O)/C=C/c2cccc(OC)c2)C(=O)C1(C)C`, the EC50 is 2.9 µg/mL (≈ 8.47 µM).

Take `CCC1=C(OC)C(C)(C)C(=O)C(C(=O)/C=C/c2ccccc2)=C1O`: the EC50 was 9.4 µg/mL (≈ 28.8 µM).

On to `COC1=C(C)C(O)=C(C(=O)/C=C/c2ccccc2)C(=O)C1(C)C` [DESMOSDUMOTIN C], for which the EC50 came out at 3.7 µg/mL (≈ 11.8 µM).
